Source: ChEMBL document CHEMBL4184105, “Synthesis and biological evaluation of novel mono- and bivalent ASGP-R-targeted drug-conjugates” (Bioorg Med Chem Lett, 2018)
Active and inactive are the calls of the source. The calls are words filed in the database; no cut-off is given here.

Assays:
HepG2 [1] = experiment: Cytotoxicity against human HepG2 cells by MTS assay; type: functional
[2] = Stability of compound at pH 5 after 24 hrs by HPLC-MS analysis; type: physicochemical; conditions: buffer, pH 5, 24 h
[3] = Stability of compound at pH 7.4 after 24 hrs by HPLC-MS analysis; type: physicochemical; conditions: buffer, pH 7.4, 24 h
[4] = Binding affinity to rabbit asialoglycoprotein receptor by SPR assay; set-up: species or system Oryctolagus cuniculus
HepG2 [5] = experiment: Induction of morphological changes in human HepG2 cells assessed as mitosis with more than 2 poles at 1 umol after 24 hrs by DAPI staining-based immunofluorescence assay; type: functional, cell-based
How it was run: (§1)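 HepG2 cells were fixed, permeabilized and immunostained with an anti-α-tubulin antibody, with nuclei counterstained by DAPI. Nuclear and cytoskeletal (microtubule, mitotic spindle) morphology was then examined by immunofluorescence microscopy alongside untreated cells.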

HepG2 [6] = experiment: Induction of morphological changes in human HepG2 cells assessed as abnormal nuclei at 1 umol after 24 hrs by DAPI staining-based immunofluorescence assay; type: functional, cell-based; how it was run: as §1
HepG2 [7] = experiment: Induction of morphological changes in human HepG2 cells assessed as altered microtubule structure at 1 umol after 24 hrs by DAPI staining-based immunofluorescence assay; type: functional, cell-based; how it was run: as §1

Row | SMILES | Stability [2] | Stability [3] | Kd [4] [nM] | CC50 (HepG2 [1]) [nM] | Activity (HepG2 [5]) | Activity (HepG2 [6]) | Activity (HepG2 [7])
1 | CC(=O)N[C@H]1[C@H](OCCn2cc(CCCC(=O)O[C@H]3C[C@H]4OC[C@@]4(OC(C)=O)[C@H]4[C@H](OC(=O)c5ccccc5)[C@]5(O)C[C@H](OC(=O)[C@H](OC(=O)CCCc6cn(CCO[C@@H]7O[C@H](CO)[C@H](O)[C@H](O)[C@H]7NC(C)=O)nn6)[C@@H](NC(=O)c6ccccc6)c6ccccc6)C(C)=C([C@@H](OC(C)=O)C(=O)[C@]34C)C5(C)C)nn2)O[C@H](CO)[C@H](O)[C@@H]1O | Stable | Stable | – | – | Active | Active | Active
2 | CC(=O)O[C@H]1C(=O)[C@@]2(C)[C@H]([C@H](OC(=O)c3ccccc3)[C@]3(O)C[C@H](OC(=O)[C@H](O)[C@@H](NC(=O)c4ccccc4)c4ccccc4)C(C)=C1C3(C)C)[C@]1(OC(C)=O)CO[C@@H]1C[C@@H]2O [PACLITAXEL] | Stable | Stable | – | 120 to 210 | Active | Active | Active
3 | CC(=O)N[C@@H]1[C@@H](O)[C@@H](O)[C@@H](CO)O[C@H]1n1cc(CCCC(=O)O[C@@H](C(=O)O[C@H]2C[C@@]3(O)[C@@H](OC(=O)c4ccccc4)[C@@H]4[C@]5(OC(C)=O)CO[C@@H]5C[C@H](O)[C@@]4(C)C(=O)[C@H](OC(C)=O)C(=C2C)C3(C)C)[C@@H](NC(=O)c2ccccc2)c2ccccc2)nn1 | Stable | Stable | 2.21 | 92 | – | – | –
4 | CC(=O)N[C@H]1[C@H](OCCn2cc(CCCC(=O)O[C@@H](C(=O)O[C@H]3C[C@@]4(O)[C@@H](OC(=O)c5ccccc5)[C@@H]5[C@]6(OC(C)=O)CO[C@@H]6C[C@H](O)[C@@]5(C)C(=O)[C@H](OC(C)=O)C(=C3C)C4(C)C)[C@@H](NC(=O)c3ccccc3)c3ccccc3)nn2)O[C@H](CO)[C@H](O)[C@@H]1O | Stable | Stable | 249 | 820 | Active | Active | Active

Further compounds by falling Kd [4], results first:

Row | Stability [2] | Stability [3] | Kd [4] [nM] | SMILES | CC50 (HepG2 [1]) [nM] | Activity (HepG2 [5]) | Activity (HepG2 [6]) | Activity (HepG2 [7])
5 | – | – | 2.16 | CC(=O)N[C@H]1[C@H](OCCCCCCNC(=O)CCOCC(COCCC(=O)NCCCCCCO[C@@H]2O[C@H](CO)[C@H](O)[C@H](O)[C@H]2NC(C)=O)(COCCC(=O)NCCCCCCO[C@@H]2O[C@H](CO)[C@H](O)[C@H](O)[C@H]2NC(C)=O)NC(=O)CCCCCCCCCCN=[N+]=[N-])O[C@H](CO)[C@H](O)[C@@H]1O | – | – | – | –
6 | Stable | Stable | 1.39 | CC(=O)N[C@@H]1[C@@H](O)[C@@H](O)[C@@H](CO)O[C@H]1n1cc(CCCC(=O)O[C@H]2C[C@H]3OC[C@@]3(OC(C)=O)[C@H]3[C@H](OC(=O)c4ccccc4)[C@]4(O)C[C@H](OC(=O)[C@H](OC(=O)CCCc5cn([C@@H]6O[C@H](CO)[C@H](O)[C@H](O)[C@H]6NC(C)=O)nn5)[C@@H](NC(=O)c5ccccc5)c5ccccc5)C(C)=C([C@@H](OC(C)=O)C(=O)[C@]23C)C4(C)C)nn1 | 22900 | Active | Active | Active
7 | Stable | Stable | 1.36 | CC(=O)N[C@H]1[C@H](OCCCCCCNC(=O)CCOCC(COCCC(=O)NCCCCCCO[C@@H]2O[C@H](CO)[C@H](O)[C@H](O)[C@H]2NC(C)=O)(COCCC(=O)NCCCCCCO[C@@H]2O[C@H](CO)[C@H](O)[C@H](O)[C@H]2NC(C)=O)NC(=O)CCCCCCCCCCn2cc(CCCC(=O)O[C@@H](C(=O)O[C@H]3C[C@@]4(O)[C@@H](OC(=O)c5ccccc5)[C@@H]5[C@]6(OC(C)=O)CO[C@@H]6C[C@H](O)[C@@]5(C)C(=O)[C@H](OC(C)=O)C(=C3C)C4(C)C)[C@@H](NC(=O)c3ccccc3)c3ccccc3)nn2)O[C@H](CO)[C@H](O)[C@@H]1O | 110 | – | – | –
8 | Stable | Stable | 0.327 | C=CCO[C@@H]1O[C@H](Cn2cc(CCCC(=O)O[C@H]3C[C@H]4OC[C@@]4(OC(C)=O)[C@H]4[C@H](OC(=O)c5ccccc5)[C@]5(O)C[C@H](OC(=O)[C@H](OC(=O)CCCc6cn(C[C@H]7O[C@@H](OCC=C)[C@H](NC(C)=O)[C@@H](O)[C@H]7O)nn6)[C@@H](NC(=O)c6ccccc6)c6ccccc6)C(C)=C([C@@H](OC(C)=O)C(=O)[C@]34C)C5(C)C)nn2)[C@H](O)[C@H](O)[C@H]1NC(C)=O | – | – | – | –
9 | Stable | Stable | 0.161 | C=CCO[C@@H]1O[C@H](Cn2cc(CCCC(=O)O[C@@H](C(=O)O[C@H]3C[C@@]4(O)[C@@H](OC(=O)c5ccccc5)[C@@H]5[C@]6(OC(C)=O)CO[C@@H]6C[C@H](O)[C@@]5(C)C(=O)[C@H](OC(C)=O)C(=C3C)C4(C)C)[C@@H](NC(=O)c3ccccc3)c3ccccc3)nn2)[C@H](O)[C@H](O)[C@H]1NC(C)=O | 3250 | Active | Active | Active
